Measured values taken from ChEMBL document CHEMBL4014309, “Development of an Acrylate Derivative Targeting the NLRP3 Inflammasome for the Treatment of Inflammatory Bowel Disease” (J Med Chem, 2017).
Active and inactive are the calls of the source. No cut-off for these calls is given here.

How the values were obtained:
[1] = molecular target: NACHT, LRR and PYD domains-containing protein 3 (Mus musculus) (UniProt Q8R4B8); assay: Inhibition of NLRP3 inflammasome in LPS-primed C57BL/6 mouse bone marrow derived macrophages assessed as reduction in ATP-induced pyroptosis at 100 to 250 nM preincubated for 1 hr followed by stimulation with ATP measured after 30 mins by LDH release assay
How it was run: (§1)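 Bone marrow macrophages from C57BL/6 mice, differentiated with 20% L-cell medium, primed with LPS (1 µg/mL, 3 h). Test agent or vehicle was added for 1 h, then ATP (5 mM, 30 min) or nigericin (10 µM, 30 min). IL-1β in the medium was measured by ELISA. LDH in the medium was measured colorimetrically as % of total cellular LDH.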

[2] = molecular target: NACHT, LRR and PYD domains-containing protein 3 (Mus musculus) (UniProt Q8R4B8); assay: Inhibition of NLRP3 inflammasome in LPS-primed C57BL/6 mouse bone marrow derived macrophages assessed as reduction in nigericin-induced pyroptosis at 100 to 250 nM preincubated for 1 hr followed by […] measured after 30 mins by LDH release assay; how it was run: as §1
[3] = molecular target: NACHT, LRR and PYD domains-containing protein 3 (Mus musculus) (UniProt Q8R4B8); assay: Inhibition of NLRP3 inflammasome in LPS-primed C57BL/6 mouse bone marrow derived macrophages assessed as reduction in ATP-induced IL-1beta production at 10 to 250 nM preincubated for 1 hr followed by stimulation with ATP measured after 30 mins by ELISA
How it was run: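 C57BL/6 bone marrow macrophages, differentiated with 20% L-cell medium, were primed with LPS (1 µg/mL, 3 h). They were then exposed to compound or vehicle for 1 h and stimulated with ATP (5 mM, 30 min). IL-1β released into the medium was measured by ELISA.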

[4] = molecular target: NACHT, LRR and PYD domains-containing protein 3 (Mus musculus) (UniProt Q8R4B8); assay: Inhibition of NLRP3 inflammasome in LPS-primed C57BL/6 mouse bone marrow derived macrophages assessed as reduction in nigericin-induced IL-1beta production at 10 to 250 nM preincubated for 1 hr followed by stimulation with nigericin measured after 30 mins by ELISA; how it was run: as §1
Rattus norvegicus [5] = assay: (§2) Antiinflammatory activity in DNBS-induced Sprague-Dawley rat colitis model assessed as body weight recovery at 1 mg/kg/day, ig administered as methylcellulose suspension for 6 days simulatneously with 6 days of DNBS-challenge measured daily during compound dosing; format: functional, organism-based
How it was run: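 Colitis was induced with intrarectal DNBS (15 mg in 0.25 mL 50% ethanol). Intragastric treatment ran 6 days from the day of induction: 1 mg/kg/day in 1% methylcellulose, or 12.5–50 mg/kg/day in olive oil. Body weight change (g) was recorded at the end of treatment, mean ± SEM, n = 10.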

Rattus norvegicus [6] = assay: as §2, with “reduction in DNBS-induced spleen” for “body”, “increase by measuring increase in spleen weight” for “recovery”, “dosing (reference value: 39.3%)” for “dosing”; format: functional; parameters: scale not given: the % may be the effect or the level left
How it was run: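 Spleen weight was used as an index of systemic inflammation. Rats had intrarectal DNBS (15 mg/0.25 mL 50% ethanol) and 6 days of intragastric dosing: 1 mg/kg/day in 1% methylcellulose, or 12.5–50 mg/kg/day in 0.2 mL olive oil. The spleen was weighed at sacrifice and expressed as percent increase versus control, n = 10.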

Rattus norvegicus [7] = assay: Antiinflammatory activity in DNBS-induced Sprague-Dawley rat colitis model assessed as DNBS-induced macroscopic damage score at 1 mg/kg/day, ig for 6 days simulatneously with 6 days of DNBS-challenge (reference value: 8.6 +/- 0.6); format: functional
How it was run: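 After intrarectal DNBS (15 mg/0.25 mL 50% ethanol), dosing was intragastric for 6 days (0.2 mL olive oil; 1 mg/kg/day dose in 1% methylcellulose). The whole excised colon was scored for macroscopic damage on a 0–6 point scale by two blinded observers. Values are mean ± SEM, n = 10.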

Rattus norvegicus [8] = assay: Anti-inflammatory activity in DNBS-induced Sprague-Dawley rat colitis model assessed as reduction in DNBS-induced increase in MPO levels in colon at 1 mg/kg/day, ig for 6 days simulatneously with 6 days of DNBS-challenge by ELISA; format: functional, organism-based
How it was run: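 DNBS colitis (15 mg intrarectal in 50% ethanol) was treated by the intragastric route for 6 days from induction (1 mg/kg/day in 1% methylcellulose, or 12.5–50 mg/kg/day in olive oil). Colonic samples (30 mg) were taken adjacent and distal to the necrotic area, homogenized, and assayed for MPO by ELISA. Results are ng MPO per mg tissue, mean ± SEM, n = 10.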

Rattus norvegicus [9] = assay: Anti-inflammatory activity in DNBS-induced Sprague-Dawley rat colitis model assessed as DNBS-induced IL-1beta levels in colon at 1 mg/kg/day, ig for 6 days simulatneously with 6 days of DNBS-challenge by ELISA (reference value: 22.3 +/- 2.9 ng/mg); format: functional
Rattus norvegicus [10] = assay: Anti-inflammatory activity in DNBS-induced Sprague-Dawley rat colitis model assessed as DNBS-induced TNFalpha levels in colon at 1 mg/kg/day, ig for 6 days simulatneously with 6 days of DNBS-challenge by ELISA (reference value: 5.9 +/- 0.6 pg/mg); format: functional
Rattus norvegicus [11] = assay: Toxicity in Sprague-Dawley rat assessed as body weight loss at 1 mg/kg/day, ig; format: organism-based; details: in vivo, po
How it was run: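 Rats received intrarectal DNBS (15 mg in 0.25 mL 50% ethanol) or none. Dosing was intragastric for 6 days from induction: compound 12.5–50 mg/kg/day in 0.2 mL olive oil, or dexamethasone 1 mg/kg/day in 0.2 mL 1% methylcellulose. Body weight change was recorded at end; n = 10, mean ± SEM.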

Sequence of NACHT, LRR and PYD domains-containing protein 3 (Mus musculus) (Q8R4B8 whole entry, the tested form may be a part): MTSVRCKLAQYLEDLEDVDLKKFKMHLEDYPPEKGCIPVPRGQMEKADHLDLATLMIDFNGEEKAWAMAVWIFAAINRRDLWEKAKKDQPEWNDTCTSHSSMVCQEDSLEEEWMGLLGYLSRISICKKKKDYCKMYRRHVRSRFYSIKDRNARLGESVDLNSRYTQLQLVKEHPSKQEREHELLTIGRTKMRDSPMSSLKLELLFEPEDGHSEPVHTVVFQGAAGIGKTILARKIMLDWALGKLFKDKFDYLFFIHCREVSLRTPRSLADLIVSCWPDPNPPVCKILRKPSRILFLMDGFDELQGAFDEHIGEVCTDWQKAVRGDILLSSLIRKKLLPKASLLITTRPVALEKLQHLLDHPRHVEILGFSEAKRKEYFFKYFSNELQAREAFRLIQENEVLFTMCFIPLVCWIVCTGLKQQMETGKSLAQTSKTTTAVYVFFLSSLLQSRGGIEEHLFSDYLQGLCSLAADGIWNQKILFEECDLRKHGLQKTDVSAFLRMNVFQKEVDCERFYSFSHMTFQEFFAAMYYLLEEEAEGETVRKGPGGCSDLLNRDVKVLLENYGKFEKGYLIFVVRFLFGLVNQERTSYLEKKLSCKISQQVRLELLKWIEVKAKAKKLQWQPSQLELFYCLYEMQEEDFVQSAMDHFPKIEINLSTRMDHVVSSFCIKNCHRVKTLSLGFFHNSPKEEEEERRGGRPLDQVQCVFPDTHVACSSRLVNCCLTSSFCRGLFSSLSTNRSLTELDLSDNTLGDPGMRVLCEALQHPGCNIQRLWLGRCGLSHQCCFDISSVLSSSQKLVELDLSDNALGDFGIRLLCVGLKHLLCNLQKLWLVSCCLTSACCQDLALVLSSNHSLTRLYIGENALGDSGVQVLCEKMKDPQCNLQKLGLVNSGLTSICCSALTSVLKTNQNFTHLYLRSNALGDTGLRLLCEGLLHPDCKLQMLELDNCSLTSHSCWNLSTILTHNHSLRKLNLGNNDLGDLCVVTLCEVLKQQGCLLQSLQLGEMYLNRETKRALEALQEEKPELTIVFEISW

- inhibition [1]: Active
- inhibition [2]: Active
- inhibition [3]: inactive
- inhibition [4]: inactive
SMILES: C[C@@H]1C[C@H]2[C@@H]3CCC4=CC(=O)C=C[C@]4(C)[C@@]3(F)[C@@H](O)C[C@]2(C)[C@@]1(O)C(=O)CO [DEXAMETHASONE]
- Activity (Rattus norvegicus [5]): inactive
- Activity (Rattus norvegicus [6]): 1.6%
- Activity_index (Rattus norvegicus [7]): 2
- Activity (Rattus norvegicus [8]): Active
- Activity (Rattus norvegicus [9]): 6.7 ng/mg
- Activity (Rattus norvegicus [10]): 2.2 pg/mg
- Activity (Rattus norvegicus [11]): Toxic
